Results reported in ChEMBL document CHEMBL3621107, “Ring fusion strategy for synthesis and lead optimization of sulfur-substituted anthra[1,2-c][1,2,5]thiadiazole-6,11-dione derivatives as promising scaffold of antitumor agents” (Eur J Med Chem, 2015).
pIC50: −log10 of the molar value.

Key:
[1] = tested on: SK-OV-3; assay: Cytotoxicity against human SKOV3 cells assessed as cell growth at 10 uM after 48 hrs by SRB assay relative to control; type: functional; settings: SK-OV-3, 48 h, read-out: Activity
Summary of the method: (§1)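 First-stage NCI DTP one-dose screen against the 60 human tumour cell line panel. Compounds were tested at a single 10 μM level, and results are given as growth percentage.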

[2] = tested on: HCT-116; assay: Cytotoxicity against human HCT116 cells assessed as cell growth at 10 uM after 48 hrs by SRB assay relative to control; type: functional; settings: HCT-116, 48 h, read-out: Activity
Summary of the method: (§2)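 First-stage NCI-60 screen by the NCI Developmental Therapeutics Program. Each compound was tested once at a single concentration of 10 μM against the 60-cell-line panel. Growth percentage was reported for each cell line.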

[3] = tested on: Malme-3M; assay: Cytotoxicity against human MALME-3M cells assessed as cell growth at 10 uM after 48 hrs by SRB assay relative to control; type: functional; settings: read-out: Activity; summary of the method: as §2
[4] = tested on: SNB-19; assay: Cytotoxicity against human SNB19 cells assessed as cell growth at 10 uM after 48 hrs by SRB assay relative to control; type: functional; settings: SNB-19, 48 h, read-out: Activity
Summary of the method: (§3)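 NCI-60 one-dose screen run by NCI DTP: each cell line exposed to a single 10 µM dose, and percentage growth recorded against untreated growth.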

[5] = tested on: K562; assay: Cytotoxicity against human K562 cells assessed as cell growth at 10 uM after 48 hrs by SRB assay relative to control; type: functional; settings: K562, 48 h, read-out: Activity; summary of the method: as §2
[6] = tested on: OVCAR-3; assay: Cytotoxicity against human OVCAR3 cells assessed as cell growth at 10 uM after 48 hrs by SRB assay relative to control; type: functional; settings: OVCAR-3, 48 h, read-out: Activity; summary of the method: as §1
[7] = tested on: SNB-75; assay: Cytotoxicity against human SNB75 cells assessed as cell growth at 10 uM after 48 hrs by SRB assay relative to control; type: functional; settings: SNB-75, 48 h, read-out: Activity; summary of the method: as §3
[8] = tested on: OVCAR-5; assay: Cytotoxicity against human OVCAR5 cells assessed as cell growth at 10 uM after 48 hrs by SRB assay relative to control; type: functional; settings: OVCAR-5, 48 h, read-out: Activity; summary of the method: as §1
[9] = tested on: RXF 393; assay: Cytotoxicity against human RXF393 cells assessed as cell growth at 10 uM after 48 hrs by SRB assay relative to control; type: functional; settings: RXF 393, 48 h, read-out: Activity; summary of the method: as §1
[10] = tested on: HT-29; assay: Cytotoxicity against human HT-29 cells assessed as cell growth at 10 uM after 48 hrs by SRB assay relative to control; type: functional; settings: HT-29, 48 h, read-out: Activity; summary of the method: as §2
[11] = tested on: IGROV-1; assay: Cytotoxicity against human IGROV1 cells assessed as cell growth at 10 uM after 48 hrs by SRB assay relative to control; type: functional; settings: IGROV-1, 48 h, read-out: Activity; summary of the method: as §2
[12] = tested on: BT-549; assay: Cytotoxicity against human BT549 cells assessed as cell growth at 10 uM after 48 hrs by SRB assay relative to control; type: functional; settings: BT-549, 48 h, read-out: Activity; summary of the method: as §2
[13] = tested on: HL-60(TB); assay: Cytotoxicity against human HL-60(TB) cells assessed as cell growth at 10 uM after 48 hrs by SRB assay relative to control; type: functional; settings: HL-60, 48 h, read-out: Activity
Summary of the method: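 NCI Developmental Therapeutics Program 60-cell-line screen, first stage: a single dose of 10 μM against the panel, reported as percentage growth.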

[14] = tested on: SK-MEL-28; assay: Cytotoxicity against human SK-MEL-28 cells assessed as cell growth at 10 uM after 48 hrs by SRB assay relative to control; type: functional; settings: SK-MEL-28, 48 h, read-out: Activity; summary of the method: as §1
[15] = tested on: PC-3; assay: Cytotoxicity against human PC3 cells after 48 hrs by SRB assay; type: functional, cell-based; settings: PC-3, 48 h
Summary of the method: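 Second-stage NCI-60 panel run by the NCI Developmental Therapeutics Program, covering nine tumour subpanels. Five concentrations were tested: 0.01, 0.1, 1, 10 and 100 μM. Percentage growth at each level was plotted against log10 drug concentration. GI50, TGI and LC50 were read from these dose-response curves. Subpanel MID values were divided into the full-panel MID to give selectivity ratios.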

[16] = tested on: DU-145; assay: Cytotoxicity against human DU145 cells assessed as cell growth at 10 uM after 48 hrs by SRB assay relative to control; type: functional; settings: DU-145, 48 h, read-out: Activity; summary of the method: as §2
[17] = tested on: COLO 205; assay: Cytotoxicity against human COLO205 cells assessed as cell growth at 10 uM after 48 hrs by SRB assay relative to control; type: functional; settings: COLO 205, 48 h, read-out: Activity; summary of the method: as §2
[18] = tested on: TK-10; assay: Cytotoxicity against human TK10 cells assessed as cell growth at 10 uM after 48 hrs by SRB assay relative to control; type: functional; settings: TK-10, 48 h, read-out: Activity; summary of the method: as §3
[19] = tested on: NCI/ADR-RES; assay: Cytotoxicity against human NCI/ADR-RES cells assessed as cell growth at 10 uM after 48 hrs by SRB assay relative to control; type: functional; settings: read-out: Activity; summary of the method: as §1
[20] = tested on: KM12; assay: Cytotoxicity against human KM12 cells assessed as cell growth at 10 uM after 48 hrs by SRB assay relative to control; type: functional; settings: KM12, 48 h, read-out: Activity; summary of the method: as §2
[21] = tested on: SN12C; assay: Cytotoxicity against human SN12C cells assessed as cell growth at 10 uM after 48 hrs by SRB assay relative to control; type: functional; settings: read-out: Activity; summary of the method: as §1
[22] = tested on: MOLT-4; assay: Cytotoxicity against human MOLT4 cells assessed as cell growth at 10 uM after 48 hrs by SRB assay relative to control; type: functional; settings: MOLT-4, 48 h, read-out: Activity; summary of the method: as §1
[23] = tested on: SK-MEL-2; assay: Cytotoxicity against human SK-MEL-2 cells assessed as cell growth at 10 uM after 48 hrs by SRB assay relative to control; type: functional; settings: SK-MEL-2, 48 h, read-out: Activity; summary of the method: as §1
[24] = tested on: UACC-62; assay: Cytotoxicity against human UACC62 cells assessed as cell growth at 10 uM after 48 hrs by SRB assay relative to control; type: functional; settings: UACC-62, 48 h, read-out: Activity; summary of the method: as §3
[25] = tested on: NCI-H460; assay: Cytotoxicity against human NCI-H460 cells assessed as cell growth at 10 uM after 48 hrs by SRB assay relative to control; type: functional; settings: NCI-H460, 48 h, read-out: Activity; summary of the method: as §1
[26] = tested on: SR; assay: Cytotoxicity against human SR cells assessed as cell growth at 10 uM after 48 hrs by SRB assay relative to control; type: functional; settings: read-out: Activity; summary of the method: as §3
[27] = tested on: OVCAR-8; assay: Cytotoxicity against human OVCAR8 cells assessed as cell growth at 10 uM after 48 hrs by SRB assay relative to control; type: functional; settings: OVCAR-8, 48 h, read-out: Activity; summary of the method: as §1
[28] = tested on: UO-31; assay: Cytotoxicity against human UO31 cells assessed as cell growth at 10 uM after 48 hrs by SRB assay relative to control; type: functional; settings: UO-31, 48 h, read-out: Activity; summary of the method: as §3
[29] = tested on: NCI-H226; assay: Cytotoxicity against human NCI-H226 cells assessed as cell growth at 10 uM after 48 hrs by SRB assay relative to control; type: functional; settings: NCI-H226, 48 h, read-out: Activity; summary of the method: as §1
[30] = Cytotoxicity against human Hs578T cells assessed as cell growth at 10 uM after 48 hrs by SRB assay relative to control; type: functional; settings: Hs-578T, read-out: Activity; summary of the method: as §2
[31] = tested on: SF-539; assay: Cytotoxicity against human SF539 cells assessed as cell growth at 10 uM after 48 hrs by SRB assay relative to control; type: functional; settings: SF-539, 48 h, read-out: Activity; summary of the method: as §1

Compound | growth at 10 µM [1] [%] | growth at 10 µM [2] [%] | growth at 10 µM [3] [%] | growth at 10 µM [4] [%] | growth at 10 µM [5] [%] | growth at 10 µM [6] [%] | growth at 10 µM [7] [%] | growth at 10 µM [8] [%] | growth at 10 µM [9] [%] | growth at 10 µM [10] [%] | growth at 10 µM [11] [%] | growth at 10 µM [12] [%] | growth at 10 µM [13] [%] | growth at 10 µM [14] [%] | pIC50 [15] | growth at 10 µM [16] [%] | growth at 10 µM [17] [%] | growth at 10 µM [18] [%] | growth at 10 µM [19] [%] | growth at 10 µM [20] [%] | further results
COc1cccc(Sc2cc3c(c4nsnc24)C(=O)c2ccccc2C3=O)c1 | 110 | 85.7 | 113 | 106 | 38.5 | 85.8 | 81.8 | 123 | 124 | 105 | 99.9 | 94.9 | 84.5 | 102 | < 4.82 | 98.9 | 110 | 131 | 92.7 | 97.1 | growth at 10 µM [21]: 95.9%; growth at 10 µM [22]: 35.8%; growth at 10 µM [23]: 82.6%; growth at 10 µM [24]: 87.7%; growth at 10 µM [25]: 100%; growth at 10 µM [26]: 36.1%; growth at 10 µM [27]: 97.3%; growth at 10 µM [28]: 75.5%; growth at 10 µM [29]: 95.3%; growth at 10 µM [30]: 93.8%; growth at 10 µM [31]: 107%
O=C1c2ccccc2C(=O)c2c1cc(Sc1cc(Cl)ccc1Cl)c1nsnc21 | 84.1 | 81.9 | 94.3 | 84.4 | 47.8 | 99.4 | 47 | 109 | 91.5 | 106 | 78.1 | 79.7 | 72.7 | 123 | < 4.82 | 102 | 110 | 112 | 83.1 | 101 | growth at 10 µM [21]: 96.7%; growth at 10 µM [22]: 1.27%; growth at 10 µM [23]: 101%; growth at 10 µM [24]: 94.1%; growth at 10 µM [25]: 101%; growth at 10 µM [26]: 41.1%; growth at 10 µM [27]: 85.1%; growth at 10 µM [28]: 91.5%; growth at 10 µM [29]: 112%; growth at 10 µM [30]: 72.5%; growth at 10 µM [31]: 88.7%
O=C1c2ccccc2C(=O)c2c1cc(Sc1ccccc1Br)c1nsnc21 | 66.7 | 16.6 | 35.3 | 71.4 | 29.7 | -65.8 | 47.2 | 121 | -8.53 | 96.5 | 27.9 | 52.2 | -44 | 64.7 | 5.24 | 50.6 | 97.4 | 76.5 | -29.9 | 57.9 | growth at 10 µM [21]: 22.6%; growth at 10 µM [22]: 29.7%; growth at 10 µM [23]: 35%; growth at 10 µM [24]: 39.6%; growth at 10 µM [25]: 58.2%; growth at 10 µM [26]: 2.94%; growth at 10 µM [27]: 2.47%; growth at 10 µM [28]: 56.1%; growth at 10 µM [29]: 92.1%; growth at 10 µM [30]: 54.2%; growth at 10 µM [31]: -5.66%
